The source of these data is ChEMBL document CHEMBL1926536, “Synthesis, molecular modeling studies and biological evaluation of fluorine substituted analogs of GW 501516” (Bioorg Med Chem, 2011).

The structures appear in SMILES notation.

Test [1] has as its target T1, Peroxisome proliferator-activated receptor alpha (Homo sapiens, UniProt Q07869).
T1 sequence (Q07869 whole entry): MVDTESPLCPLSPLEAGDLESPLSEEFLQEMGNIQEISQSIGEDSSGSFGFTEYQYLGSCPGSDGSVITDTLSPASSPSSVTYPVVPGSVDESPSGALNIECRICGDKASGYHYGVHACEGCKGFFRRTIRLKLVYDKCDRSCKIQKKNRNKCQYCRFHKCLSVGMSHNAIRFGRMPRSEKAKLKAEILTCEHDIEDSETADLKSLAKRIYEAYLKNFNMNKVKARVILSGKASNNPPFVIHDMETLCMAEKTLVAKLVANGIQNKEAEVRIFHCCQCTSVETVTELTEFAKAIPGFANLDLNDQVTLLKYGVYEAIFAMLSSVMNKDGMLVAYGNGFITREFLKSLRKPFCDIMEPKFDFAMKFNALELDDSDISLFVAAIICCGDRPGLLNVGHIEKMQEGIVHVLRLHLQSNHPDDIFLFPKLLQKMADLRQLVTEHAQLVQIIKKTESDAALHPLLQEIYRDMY
The test is described as follows: Agonist activity at human PPARalpha ligand binding domain expressed in COS-1 cells co-transfected with Gal4 after 24 hrs by luciferase reporter gene assay. In kind it is cell-based.

Test [2] deals with T2, Peroxisome proliferator-activated receptor delta (Homo sapiens, UniProt Q03181).
T2 sequence (Q03181 whole entry): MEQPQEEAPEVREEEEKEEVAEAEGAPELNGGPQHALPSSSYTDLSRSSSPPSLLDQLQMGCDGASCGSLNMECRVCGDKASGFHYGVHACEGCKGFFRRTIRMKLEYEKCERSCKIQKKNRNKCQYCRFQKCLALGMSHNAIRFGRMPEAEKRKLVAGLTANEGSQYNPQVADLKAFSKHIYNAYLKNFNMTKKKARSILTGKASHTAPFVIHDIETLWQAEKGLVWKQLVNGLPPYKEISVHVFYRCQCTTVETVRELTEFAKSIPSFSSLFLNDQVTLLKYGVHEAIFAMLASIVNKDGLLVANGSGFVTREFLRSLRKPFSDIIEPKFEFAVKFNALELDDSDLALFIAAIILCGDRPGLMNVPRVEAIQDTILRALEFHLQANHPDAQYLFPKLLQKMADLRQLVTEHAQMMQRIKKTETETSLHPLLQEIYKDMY
Description: Agonist activity at human PPARdelta ligand binding domain expressed in COS-1 cells after 24 hrs by luciferase reporter gene-based luminometric analysis. In kind it is cell-based. (In a reporter assay the amount or activity of a reporter protein is the signal.)

Test [3] deals with T3, Peroxisome proliferator-activated receptor gamma (Homo sapiens, UniProt P37231).
T3 sequence (P37231 whole entry): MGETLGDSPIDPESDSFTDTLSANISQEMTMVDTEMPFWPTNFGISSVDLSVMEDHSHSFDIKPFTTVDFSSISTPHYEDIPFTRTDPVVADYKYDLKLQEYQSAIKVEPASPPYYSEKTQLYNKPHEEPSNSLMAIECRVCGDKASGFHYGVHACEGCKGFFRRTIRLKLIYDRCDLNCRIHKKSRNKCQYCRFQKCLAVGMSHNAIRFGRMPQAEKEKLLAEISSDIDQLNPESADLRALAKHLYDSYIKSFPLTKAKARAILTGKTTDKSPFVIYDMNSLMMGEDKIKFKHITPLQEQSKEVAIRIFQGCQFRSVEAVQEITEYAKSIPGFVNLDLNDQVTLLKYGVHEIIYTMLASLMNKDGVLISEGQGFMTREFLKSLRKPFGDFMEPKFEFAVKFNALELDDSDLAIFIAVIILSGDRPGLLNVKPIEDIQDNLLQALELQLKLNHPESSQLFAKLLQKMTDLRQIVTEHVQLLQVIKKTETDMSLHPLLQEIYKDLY
In kind it is cell-based, COS-1.

Test [4] in a line: Induction of [14C]oleic acid oxidation in a human myotubes after 4 days by beta liquid scintillation counting. The test is classed as functional. The method, boiled down:
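Satellite cells from human abdominal muscle biopsies of healthy donors, differentiated to myotubes for 7 days in DMEM (5.5 mM glucose) with 2% FCS and 25 pM insulin. Then [1-14C]oleic acid (1 µCi/mL, 100 µM) in DPBS with 10 mM HEPES and 1 mM L-carnitine, 4 h at 37 °C. Trapped CO2 counted by scintillation, normalized to protein. EC50 from three independent experiments in quadruplicate, mean ± SD.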

As for `CC/C=C\C/C=C\C/C=C\C/C=C\CC/C=C/C=C/C(=O)O`, the EC50 (as a rule, the concentration that produces a half-maximal response) in test [1] was 32 nM; in test [2], over 1000 nM; in test [3], over 1000 nM.
Turning to `CCc1cc(SCc2sc(-c3ccc(C(F)(F)F)cc3)nc2C)ccc1OC(F)C(=O)O` (racemic), the EC50 is 5 nM in test [4], 710 nM in test [1], 290 nM in test [2] and over 1000 nM in test [3].
In the same order, the values of `Cc1nc(-c2ccc(C(F)(F)F)cc2)sc1CSc1ccc(OC(F)C(=O)O)c(C(C)C)c1` (racemic) are 31.4 nM, 735 nM, 580 nM and over 1000 nM.
In the same order, the values of `Cc1cc(SCc2sc(-c3ccc(C(F)(F)F)cc3)nc2C)ccc1OC(F)C(=O)O` (racemic) are 3.7 nM, 560 nM, 55 nM and over 1000 nM.
Turning to `Cc1cc(SCc2sc(-c3ccc(C(F)(F)F)cc3)nc2C)ccc1OCC(=O)O` [GW501516], the EC50 in test [4] was found to be 0.03 nM.
Same read-out and setting: as for `CN(CCOc1ccc(CC2SC(=O)NC2=O)cc1)c1ccccn1` (configuration not stated) [ROSIGLITAZONE], the figure is over 1000 nM.
